Experimental data reported in ChEMBL document CHEMBL4725349, “Discovery of First-in-Class Protein Arginine Methyltransferase 5 (PRMT5) Degraders” (J Med Chem, 2020).
Blank lines part the entries; values can stand above or below the molecule they belong to. Calls of active or inactive are those of the source. No cut-off for these calls is given here.

Key:
[1] = biological target: T1, von Hippel-Lindau disease tumor suppressor/Protein arginine N-methyltransferase 5 (Homo sapiens, UniProt O14744+P40337); assay: Induction of VHL-mediated PRMT5 degradation in human MCF7 cells at 0.2 to 5 uM incubated for 6 days by Western blot analysis; format: cell-based; details: dose microM 0.2-5, time 6.0 day
Summary of the method: (§1)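 MCF-7 cells treated 6 d (0.2, 1 and 5 μM for initial screen, or indicated concentrations). RIPA lysates immunoblotted for PRMT5. Band intensity quantified by densitometry to derive DC50 and Dmax as mean ± SD from three independent experiments; screening blots representative of at least two.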

PRMT5/MEP50 complex = PRMT5/MEP50 complex (Homo sapiens, UniProt O14744); assay: Inhibition of human PRMT5/MEP50 assessed as reduction in methyltransferase activity using histone 4 peptide as substrate in presence of [3H]SAM incubated for 30 mins; format: protein-complex assay
Summary of the method: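 Radiometric FlashPlate assay tracking transfer of the 3H-methyl group from SAM (1 μM) to biotinylated H4 (1–15) peptide by human PRMT5/MEP50 (5 nM). Compounds were preincubated with enzyme and substrate for 20 min at rt. They were tested at 10 concentrations in threefold serial dilution from 5 μM, in duplicate. IC50 is reported as mean ± SD.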

[2] = biological target: T1, von Hippel-Lindau disease tumor suppressor/Protein arginine N-methyltransferase 5; assay: Induction of VHL-mediated PRMT5 degradation in human MCF7 cells at 5 uM incubated for 6 days by Western blot analysis; format: cell-based; details: time 6.0 day; summary of the method: as §1
MCF7 = assay: Antiproliferative activity against human MCF7 cells at 0.1 to 10 uM incubated for 6 days by CellTiter-Glo assay; format: functional, cell-based; details: dose microM 0.1-10, time 6.0 day
Summary of the method: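 MCF-7 in DMEM + 10% FBS at 37 °C, 5% CO2. Cells exposed to graded concentrations for 6 d, medium with compound refreshed every other day. CellTiter-Glo luminescence, expressed as viability relative to DMSO control; mean ± SD, n = 3.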

[3] = biological target: T1, von Hippel-Lindau disease tumor suppressor/Protein arginine N-methyltransferase 5; assay: Induction of VHL-mediated PRMT5 degradation in human MCF7 cells at 1 to 5 uM incubated for 6 days by Western blot analysis; format: cell-based; details: dose microM 1-5, time 6.0 day; summary of the method: as §1

T1 sequence (O14744 whole entry, looked up): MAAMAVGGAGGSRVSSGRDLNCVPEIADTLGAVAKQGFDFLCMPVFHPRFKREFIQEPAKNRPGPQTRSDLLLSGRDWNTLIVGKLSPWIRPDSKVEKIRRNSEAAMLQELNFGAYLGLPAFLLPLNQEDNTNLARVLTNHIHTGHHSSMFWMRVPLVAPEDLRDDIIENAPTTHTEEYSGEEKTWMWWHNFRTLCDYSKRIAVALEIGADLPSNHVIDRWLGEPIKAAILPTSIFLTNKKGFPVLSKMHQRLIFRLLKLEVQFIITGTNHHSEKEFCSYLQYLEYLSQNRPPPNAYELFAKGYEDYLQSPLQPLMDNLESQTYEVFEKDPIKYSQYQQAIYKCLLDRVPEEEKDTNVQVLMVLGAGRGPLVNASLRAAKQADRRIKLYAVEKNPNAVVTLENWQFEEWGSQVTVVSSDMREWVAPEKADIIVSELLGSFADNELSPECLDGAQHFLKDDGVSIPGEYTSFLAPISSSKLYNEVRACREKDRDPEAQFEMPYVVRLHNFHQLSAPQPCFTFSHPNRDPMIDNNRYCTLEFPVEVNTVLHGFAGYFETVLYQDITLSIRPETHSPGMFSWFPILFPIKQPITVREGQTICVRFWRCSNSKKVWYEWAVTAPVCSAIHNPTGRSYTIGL
T1 sequence (P40337 whole entry, looked up): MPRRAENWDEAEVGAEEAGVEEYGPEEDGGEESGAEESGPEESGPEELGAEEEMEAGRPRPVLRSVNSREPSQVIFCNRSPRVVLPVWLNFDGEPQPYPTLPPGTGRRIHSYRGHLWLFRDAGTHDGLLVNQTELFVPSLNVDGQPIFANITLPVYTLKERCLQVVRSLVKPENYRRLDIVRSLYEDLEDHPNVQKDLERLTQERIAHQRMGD
Sequence of PRMT5/MEP50 complex (O14744 whole entry): as the sequence (O14744 whole entry, looked up) above
Sequence of PRMT5/MEP50 complex (Q9BQA1 whole entry, further chain): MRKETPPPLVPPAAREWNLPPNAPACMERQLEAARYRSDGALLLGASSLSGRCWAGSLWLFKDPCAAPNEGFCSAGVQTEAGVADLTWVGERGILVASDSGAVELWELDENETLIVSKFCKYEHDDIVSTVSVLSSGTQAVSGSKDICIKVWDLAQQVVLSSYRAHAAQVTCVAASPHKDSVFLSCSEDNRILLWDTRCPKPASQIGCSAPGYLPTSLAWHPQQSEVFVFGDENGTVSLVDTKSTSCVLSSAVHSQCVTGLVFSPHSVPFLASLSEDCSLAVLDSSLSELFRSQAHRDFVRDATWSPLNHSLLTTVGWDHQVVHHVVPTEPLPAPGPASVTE

- Activity [1]: inactive
Structure (SMILES): Cc1ncsc1-c1ccc(CNC(=O)[C@@H]2C[C@@H](O)CN2C(=O)[C@@H](NC(=O)COCC(=O)N2CC(Nc3cc(C(=O)NC[C@H](O)CN4CCc5ccccc5C4)ncn3)C2)C(C)(C)C)cc1

Structure (SMILES): Cc1ncsc1-c1ccc([C@H](C)NC(=O)[C@H]2C[C@H](O)CN2C(=O)[C@@H](NC(=O)COCCOCCOCCOCCOCC(=O)N2CC(Nc3cc(C(=O)NC[C@H](O)CN4CCc5ccccc5C4)ncn3)C2)C(C)(C)C)cc1
- IC50 (PRMT5/MEP50 complex): 0.012 µM
- Activity [2]: inactive
- Activity (MCF7): inactive

- Activity [1]: inactive
Structure (SMILES): Cc1ncsc1-c1ccc(CNC(=O)[C@@H]2C[C@@H](O)CN2C(=O)[C@@H](NC(=O)CCOCCOCCC(=O)N2CC(Nc3cc(C(=O)NC[C@H](O)CN4CCc5ccccc5C4)ncn3)C2)C(C)(C)C)cc1

- Activity [3]: Active
Structure (SMILES): Cc1ncsc1-c1ccc(CNC(=O)[C@@H]2C[C@@H](O)CN2C(=O)[C@@H](NC(=O)COCCOCCOCCOCCOCC(=O)N2CC(Nc3cc(C(=O)NC[C@H](O)CN4CCc5ccccc5C4)ncn3)C2)C(C)(C)C)cc1
